The record followed here is ChEMBL document CHEMBL4229344 (Eur J Med Chem, 2018).

For data set [1], the target named is MAP/microtubule affinity-regulating kinase 4 (Homo sapiens) (UniProt Q96L34). Put plainly: Binding affinity to wild-type human partial length MARK4 (K29 to G340 residues) expressed in bacterial expression system assessed as residual binding level at 1 uM by Kinomescan method relative to control.
Data set [2] deals with Receptor-type tyrosine-protein kinase FLT3 (Homo sapiens), P36888 [N841I]. The data set is described as follows: Binding affinity to human partial length FLT3 N841I mutant (V592 to Y969 residues) expressed in bacterial expression system assessed as residual binding level at 1 uM by Kinomescan method relative to control. The gist of the method:
(§1)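 Kinome-wide single-concentration binding screen (KINOMEscan) at 1 μM against a panel of 468 purified kinases and mutants. Read-out is relative binding of each kinase compared with control. Selectivity across the panel was summarised as an S(10) score.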

For data set [3], the target named is Transient receptor potential cation channel subfamily M member 6 (Homo sapiens) (UniProt Q9BX84). Put plainly: Binding affinity to wild-type human partial length TRPM6 (Q1723 to I1998 residues) expressed in mammalian expression system assessed as residual binding level at 1 uM by Kinomescan method relative to control.
Transient receptor potential cation channel subfamily M member 6 (Homo sapiens), sequence (Q9BX84 whole entry, the tested form may be a part): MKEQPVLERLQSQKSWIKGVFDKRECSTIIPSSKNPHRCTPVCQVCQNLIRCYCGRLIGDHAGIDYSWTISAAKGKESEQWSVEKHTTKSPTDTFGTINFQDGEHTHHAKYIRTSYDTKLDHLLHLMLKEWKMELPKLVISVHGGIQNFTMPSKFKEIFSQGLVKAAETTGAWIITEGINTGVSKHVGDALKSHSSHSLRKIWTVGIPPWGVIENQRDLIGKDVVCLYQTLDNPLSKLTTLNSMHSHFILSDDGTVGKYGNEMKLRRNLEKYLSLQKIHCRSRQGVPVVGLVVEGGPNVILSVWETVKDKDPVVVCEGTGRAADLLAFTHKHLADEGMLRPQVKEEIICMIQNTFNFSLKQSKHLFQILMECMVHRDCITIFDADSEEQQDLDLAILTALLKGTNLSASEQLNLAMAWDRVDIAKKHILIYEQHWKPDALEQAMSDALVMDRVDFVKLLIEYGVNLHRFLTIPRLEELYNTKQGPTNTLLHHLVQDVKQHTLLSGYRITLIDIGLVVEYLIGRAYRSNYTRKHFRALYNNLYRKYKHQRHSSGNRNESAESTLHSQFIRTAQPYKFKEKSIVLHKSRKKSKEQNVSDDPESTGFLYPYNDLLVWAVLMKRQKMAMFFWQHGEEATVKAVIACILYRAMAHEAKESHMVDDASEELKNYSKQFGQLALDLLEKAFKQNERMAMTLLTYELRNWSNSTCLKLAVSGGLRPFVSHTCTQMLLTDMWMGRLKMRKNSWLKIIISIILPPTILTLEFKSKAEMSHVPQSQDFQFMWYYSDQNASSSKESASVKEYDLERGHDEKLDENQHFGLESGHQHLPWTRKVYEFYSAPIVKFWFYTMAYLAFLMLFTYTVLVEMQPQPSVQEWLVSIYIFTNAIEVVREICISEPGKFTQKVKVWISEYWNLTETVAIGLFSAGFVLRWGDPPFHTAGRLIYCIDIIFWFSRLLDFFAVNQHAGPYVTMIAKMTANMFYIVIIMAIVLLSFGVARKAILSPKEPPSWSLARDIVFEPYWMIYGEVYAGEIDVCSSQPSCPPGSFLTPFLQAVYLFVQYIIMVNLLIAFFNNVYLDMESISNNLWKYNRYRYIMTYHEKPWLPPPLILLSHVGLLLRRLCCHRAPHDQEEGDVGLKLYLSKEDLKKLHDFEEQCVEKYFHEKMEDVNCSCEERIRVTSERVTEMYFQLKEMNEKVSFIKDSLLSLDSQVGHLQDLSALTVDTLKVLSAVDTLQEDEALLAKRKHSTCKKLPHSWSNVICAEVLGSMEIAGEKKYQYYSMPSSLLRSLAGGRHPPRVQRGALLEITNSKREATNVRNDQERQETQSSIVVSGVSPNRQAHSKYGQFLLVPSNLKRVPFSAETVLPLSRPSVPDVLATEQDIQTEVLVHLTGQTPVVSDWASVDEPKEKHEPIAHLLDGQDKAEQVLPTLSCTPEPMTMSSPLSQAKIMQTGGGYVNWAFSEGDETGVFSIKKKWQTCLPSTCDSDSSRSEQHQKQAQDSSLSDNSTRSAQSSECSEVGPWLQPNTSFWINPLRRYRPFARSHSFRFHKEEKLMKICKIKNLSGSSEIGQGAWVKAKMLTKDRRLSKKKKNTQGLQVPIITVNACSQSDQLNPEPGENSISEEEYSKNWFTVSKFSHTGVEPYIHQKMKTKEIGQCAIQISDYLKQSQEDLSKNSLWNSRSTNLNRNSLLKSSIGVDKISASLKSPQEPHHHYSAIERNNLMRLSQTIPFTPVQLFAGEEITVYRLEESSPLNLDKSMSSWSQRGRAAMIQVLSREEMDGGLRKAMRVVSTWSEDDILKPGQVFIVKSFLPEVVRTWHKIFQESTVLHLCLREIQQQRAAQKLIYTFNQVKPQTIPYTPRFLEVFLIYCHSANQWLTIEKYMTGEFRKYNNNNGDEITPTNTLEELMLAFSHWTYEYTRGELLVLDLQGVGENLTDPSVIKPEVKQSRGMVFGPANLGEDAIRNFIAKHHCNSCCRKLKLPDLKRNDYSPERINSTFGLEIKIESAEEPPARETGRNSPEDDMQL
Data set [4] concerns the target Serine/threonine-protein kinase PLK1 (Homo sapiens) (UniProt P53350). Put plainly: Binding affinity to wild-type human partial length PLK1 (A33 to F325 residues) expressed in mammalian expression system assessed as residual binding level at 1 uM by Kinomescan method relative to control.
A short description of data set [5]: AUC (0 to t) in Sprague-Dawley rat at 10 mg/kg, po. The class given is ADME, organism-based. Conditions: in vivo. An outline of the steps:
(§2)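 Male Sprague-Dawley rats (6–8 weeks) fasted overnight, dosed IV or orally; compound dissolved in 5% DMSO/40% PEG400/55% saline (dosing solution 1 mg/mL). Blood (~0.2 mL) from jugular vein into heparin; IV sampling 1 min–8 h, oral 5 min–24 h. Plasma separated by centrifugation at 2–8 °C, stored at −80 °C until analysis.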

For data set [6], the target named is Platelet-derived growth factor receptor beta (Homo sapiens, UniProt P09619). Put plainly: Binding affinity to wild-type human partial length PDGFRbeta (V582 to Y1009 residues) expressed in bacterial expression system assessed as residual binding level at 1 uM by Kinomescan method relative to control. The gist of the method:
(§3)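 KINOMEscan competition binding against a panel of 468 purified kinases/mutants, compound tested at 1 μM; readout is relative binding activity versus control.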

Data set [7] in a line: AUC (0 to infinity) in Sprague-Dawley rat at 1 mg/kg, iv. In kind it is ADME, organism-based. Set-up: dose 1 mg/kg, time infinity, route intravenous. Particulars: in vivo. An outline of the steps:
as §2

For data set [8], the system named is Mast/stem cell growth factor receptor Kit (Homo sapiens), P10721 [D816H]. Put plainly: Binding affinity to human partial length KIT D816H mutant (I571 to D952 residues) expressed in mammalian expression system assessed as residual binding level at 1 uM by Kinomescan method relative to control. The gist of the method: as §1
The target of data set [9] is TRAF2 and NCK-interacting protein kinase (Homo sapiens) (UniProt Q9UKE5). Put plainly: Binding affinity to wild-type human partial length TNIK (D4 to K311 residues) expressed in bacterial expression system assessed as residual binding level at 1 uM by Kinomescan method relative to control. The gist of the method: as §3
Data set [10] has as its target Serine/threonine-protein kinase 17B (Homo sapiens) (UniProt O94768). Put plainly: Binding affinity to wild-type human full length DRAK2 (M1 to C372 residues) expressed in bacterial expression system assessed as residual binding level at 1 uM by Kinomescan method relative to control. The gist of the method:
(§4)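 KINOMEscan competition binding against 468 purified kinases/mutants, test compound at 1 µM; residual binding relative to control.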

In data set [11] the target is Ribosomal protein S6 kinase alpha-5 (Homo sapiens) (UniProt O75582). Put plainly: Binding affinity to wild-type human partial length C-terminal RPS6KA5 kinase domain 2 (V390 to T718 residues) expressed in bacterial expression system assessed as residual binding level at 1 uM by Kinomescan method relative to control.
Ribosomal protein S6 kinase alpha-5 (Homo sapiens), sequence (O75582 whole entry, looked up, the tested form may be a part): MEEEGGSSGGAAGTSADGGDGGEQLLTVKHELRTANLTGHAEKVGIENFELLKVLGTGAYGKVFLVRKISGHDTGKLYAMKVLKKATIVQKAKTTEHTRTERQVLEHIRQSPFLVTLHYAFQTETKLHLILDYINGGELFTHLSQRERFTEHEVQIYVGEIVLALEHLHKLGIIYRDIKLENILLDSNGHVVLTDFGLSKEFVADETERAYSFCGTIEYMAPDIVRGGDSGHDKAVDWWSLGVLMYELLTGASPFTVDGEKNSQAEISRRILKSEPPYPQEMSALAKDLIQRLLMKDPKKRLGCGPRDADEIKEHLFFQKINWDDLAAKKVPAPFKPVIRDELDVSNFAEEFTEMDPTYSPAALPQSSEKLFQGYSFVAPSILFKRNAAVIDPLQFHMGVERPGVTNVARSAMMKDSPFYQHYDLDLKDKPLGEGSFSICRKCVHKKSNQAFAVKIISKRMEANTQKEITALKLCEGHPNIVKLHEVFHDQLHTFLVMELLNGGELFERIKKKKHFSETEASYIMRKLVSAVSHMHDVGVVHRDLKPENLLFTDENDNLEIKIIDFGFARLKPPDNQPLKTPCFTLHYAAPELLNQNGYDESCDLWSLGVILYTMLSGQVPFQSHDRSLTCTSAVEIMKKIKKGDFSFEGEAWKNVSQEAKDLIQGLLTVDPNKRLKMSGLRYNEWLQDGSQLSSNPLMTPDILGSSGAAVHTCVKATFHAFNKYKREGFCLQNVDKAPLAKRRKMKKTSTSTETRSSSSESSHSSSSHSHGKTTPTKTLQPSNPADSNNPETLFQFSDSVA
The target in data set [12] is Cyclin-dependent kinase 7 (Homo sapiens) (UniProt P50613). Put plainly: Binding affinity to wild-type human full length CDK7 (M1 to L344 residues) expressed in mammalian expression system assessed as residual binding level at 1 uM by Kinomescan method relative to control. The gist of the method: as §4
Cyclin-dependent kinase 7 (Homo sapiens), sequence (P50613 whole entry, the tested form may be a part): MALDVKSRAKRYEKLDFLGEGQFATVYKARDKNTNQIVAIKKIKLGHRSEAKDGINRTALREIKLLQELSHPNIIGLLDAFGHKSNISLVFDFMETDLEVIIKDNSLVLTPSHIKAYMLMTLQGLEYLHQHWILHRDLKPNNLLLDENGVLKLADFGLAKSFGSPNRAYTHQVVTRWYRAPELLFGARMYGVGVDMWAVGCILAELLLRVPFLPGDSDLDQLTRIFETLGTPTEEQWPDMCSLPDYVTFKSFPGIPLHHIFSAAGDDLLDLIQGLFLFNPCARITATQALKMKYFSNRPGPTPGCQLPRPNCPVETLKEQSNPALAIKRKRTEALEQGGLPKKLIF
Data set [13] concerns Mast/stem cell growth factor receptor Kit (Homo sapiens), P10721 [D816V]. The data set is described as follows: Binding affinity to human partial length KIT D816V mutant (I571 to D952 residues) expressed in bacterial expression system assessed as residual binding level at 1 uM by Kinomescan method relative to control. An outline of the steps:
as §1

The target of data set [14] is Calcium/calmodulin-dependent protein kinase type II subunit delta (Homo sapiens) (UniProt Q13557). The data set is described as follows: Binding affinity to wild-type human partial length CAMK2D (M1 to E329 residues) expressed in bacterial expression system assessed as residual binding level at 1 uM by Kinomescan method relative to control.
Data set [15] has as its system Mast/stem cell growth factor receptor Kit (Homo sapiens), P10721 [L576P]. The data set is described as follows: Binding affinity to human partial length KIT L576P mutant (Y545 to D952 residues) expressed in bacterial expression system assessed as residual binding level at 1 uM by Kinomescan method relative to control. The gist of the method:
as §1

Data set [16] relates to EOL1. The data set is described as follows: Induction of apoptosis in human EOL-1 cells assessed as cleaved caspase3 expression level at 3 to 100 nM after 24 hrs by Western blot analysis. The class given is functional, cell-based. An outline of the steps:
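Cells exposed to compound or DMSO for the stated periods, then lysed and immunoblotted for PARP and caspase-3 cleavage, with β-actin as loading control. NCI-H1703 stimulation used PDGF AA at 100 ng/mL.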
Background: In western blotting, separated proteins are transferred to a membrane and probed.

In data set [17] the target is Tyrosine-protein kinase Srms (Homo sapiens) (UniProt Q9H3Y6). The data set is described as follows: Binding affinity to wild-type human partial length SRMS (L208 to P488 residues) expressed in mammalian expression system assessed as residual binding level at 1 uM by Kinomescan method relative to control.
Tyrosine-protein kinase Srms (Homo sapiens), sequence (Q9H3Y6 whole entry, the tested form may be a part): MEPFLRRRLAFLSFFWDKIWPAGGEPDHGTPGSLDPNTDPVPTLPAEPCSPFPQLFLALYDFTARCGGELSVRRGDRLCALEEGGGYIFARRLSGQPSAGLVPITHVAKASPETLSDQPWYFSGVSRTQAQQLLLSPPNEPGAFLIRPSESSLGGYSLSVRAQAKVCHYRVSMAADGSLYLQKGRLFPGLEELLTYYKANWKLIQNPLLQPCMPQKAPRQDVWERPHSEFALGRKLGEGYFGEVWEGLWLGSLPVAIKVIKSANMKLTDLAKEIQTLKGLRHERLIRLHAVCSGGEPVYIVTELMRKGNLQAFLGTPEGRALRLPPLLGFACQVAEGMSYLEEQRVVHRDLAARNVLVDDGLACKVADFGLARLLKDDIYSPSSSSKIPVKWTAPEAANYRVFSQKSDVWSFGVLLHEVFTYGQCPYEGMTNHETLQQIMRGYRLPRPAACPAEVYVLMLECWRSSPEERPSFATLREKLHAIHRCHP
Data set [18] deals with Cyclin-dependent kinase 11B (Homo sapiens) (UniProt P21127). The data set is described as follows: Binding affinity to wild-type human partial length CDC2L1 (P353 to G692 residues) expressed in bacterial expression system assessed as residual binding level at 1 uM by Kinomescan method relative to control. An outline of the steps: (§5)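 Kinome-wide competition binding screen against a panel of 468 purified kinases/mutants, with the test compound at a single concentration of 1 μM. Read-out is the relative binding activity of each kinase in the presence of compound.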

The target in data set [19] is Cyclin-dependent kinase 15 (Homo sapiens) (UniProt Q96Q40). The data set is described as follows: Binding affinity to wild-type human full length PFTAIRE2 (M1 to W384 residues) expressed in bacterial expression system assessed as residual binding level at 1 uM by Kinomescan method relative to control. An outline of the steps:
as §4

The target in data set [20] is Casein kinase II subunit alpha (Homo sapiens) (UniProt P68400). Put plainly: Binding affinity to wild-type human full length CSNK2A1 (M1 to Q391 residues) expressed in mammalian expression system assessed as residual binding level at 1 uM by Kinomescan method relative to control. An outline of the steps:
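Single-concentration (1 μM) competition-binding screen run by KINOMEscan against a panel of 468 purified kinases and mutants. The read-out is the relative binding activity of the test compound to each kinase.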

The target of data set [21] is Vascular endothelial growth factor receptor 1 (Homo sapiens) (UniProt P17948). Put plainly: Binding affinity to wild-type human partial length FLT1 (R781 to F1239 residues) expressed in bacterial expression system assessed as residual binding level at 1 uM by Kinomescan method relative to control. An outline of the steps:
as §5

Active and inactive are the calls of the source. The rule behind the calls is not given here.

Serine/threonine-protein kinase PLK1 (Homo sapiens), sequence (P53350 whole entry, the tested form may be a part): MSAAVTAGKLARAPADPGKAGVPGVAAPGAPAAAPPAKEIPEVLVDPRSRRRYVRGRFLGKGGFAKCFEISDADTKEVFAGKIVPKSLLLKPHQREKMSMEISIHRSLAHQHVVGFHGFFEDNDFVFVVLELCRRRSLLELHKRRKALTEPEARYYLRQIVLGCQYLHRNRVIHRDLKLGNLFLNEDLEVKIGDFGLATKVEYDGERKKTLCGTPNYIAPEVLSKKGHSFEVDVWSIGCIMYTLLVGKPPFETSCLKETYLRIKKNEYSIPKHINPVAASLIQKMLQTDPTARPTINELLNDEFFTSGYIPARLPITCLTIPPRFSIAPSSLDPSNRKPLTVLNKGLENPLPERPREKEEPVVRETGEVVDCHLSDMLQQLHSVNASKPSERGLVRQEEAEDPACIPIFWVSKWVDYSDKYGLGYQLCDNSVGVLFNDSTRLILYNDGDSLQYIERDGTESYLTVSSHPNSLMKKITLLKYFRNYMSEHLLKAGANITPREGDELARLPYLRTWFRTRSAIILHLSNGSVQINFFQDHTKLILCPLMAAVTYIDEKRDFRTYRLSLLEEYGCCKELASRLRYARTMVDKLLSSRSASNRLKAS
Serine/threonine-protein kinase 17B (Homo sapiens), sequence (O94768 whole entry, the tested form may be a part): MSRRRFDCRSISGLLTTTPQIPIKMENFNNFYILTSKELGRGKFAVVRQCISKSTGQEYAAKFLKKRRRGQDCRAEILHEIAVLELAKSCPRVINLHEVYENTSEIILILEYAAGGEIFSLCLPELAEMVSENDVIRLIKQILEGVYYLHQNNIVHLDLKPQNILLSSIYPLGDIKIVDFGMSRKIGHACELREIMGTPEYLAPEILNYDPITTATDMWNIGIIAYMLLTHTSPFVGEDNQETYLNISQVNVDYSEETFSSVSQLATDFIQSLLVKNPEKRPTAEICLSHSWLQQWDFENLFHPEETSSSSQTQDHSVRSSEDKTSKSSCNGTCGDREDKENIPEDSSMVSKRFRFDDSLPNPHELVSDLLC
Casein kinase II subunit alpha (Homo sapiens), sequence (P68400 whole entry, looked up, the tested form may be a part): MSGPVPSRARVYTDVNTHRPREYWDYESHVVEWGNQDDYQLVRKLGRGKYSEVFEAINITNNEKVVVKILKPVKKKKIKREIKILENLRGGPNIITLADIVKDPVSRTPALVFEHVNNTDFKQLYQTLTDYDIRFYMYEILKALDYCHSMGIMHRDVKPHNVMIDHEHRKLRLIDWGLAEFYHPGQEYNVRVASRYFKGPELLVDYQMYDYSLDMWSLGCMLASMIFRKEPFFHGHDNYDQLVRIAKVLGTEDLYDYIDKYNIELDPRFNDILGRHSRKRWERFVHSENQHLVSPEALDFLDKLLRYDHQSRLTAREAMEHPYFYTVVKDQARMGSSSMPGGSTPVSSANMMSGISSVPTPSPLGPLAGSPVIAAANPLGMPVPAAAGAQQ

One may read the AUC(0-t) as the area under the concentration-time curve up to a stated or last time point. Read a high AUC(0-t) as high exposure. A word on the AUC(0-inf): it is the area under the concentration-time curve extrapolated to infinity. Regarding `Cc1ccc(NC(=O)c2ccc(CN(CCN(C)C)C(=O)c3cccnc3)cc2)cc1Nc1nccc(-c2cccnc2)n1`, the Activity in [1] worked out at 90%; in data set [2] it was 100%; in data set [3], 100%; in data set [4], 100%; in [6] it was 0.7%; in data set [8], 100%. Also, the Activity in data set [9] was 83%; in data set [10] it was 94%; in data set [11] it was 89%; in data set [12], 91%; in data set [13], 88%; in [14], 100%. In addition, the Activity was determined as 0.6% in data set [15]; 97% in data set [17]; 91% in data set [18]; 87% in [19]; 81% in data set [20]; 75% in [21]. The compound also yielded an AUC(0-t) in data set [5] of 103 ng·h/mL. In addition, the total exposure AUC(0-inf) in [7] worked out at 541 ng·h/mL. Besides, the result in data set [16] was Active.
